Activity calls are given as the source filed them. The calls are words filed in the database; no cut-off is given here.
What was measured:
RAW264.7 [1] = experiment: Antiinflammatory activity in mouse RAW264.7 cells assessed as inhibition of LPS-induced nitric oxide release at 10 uM treated 2 hrs before LPS challenge measured after 48 hrs by Griess assay relative to control; type: functional
[2] = Cytotoxicity against mouse RAW264.7 cells assessed as cell viability at 5 uM after 48 hrs by MTT assay relative to control; type: cell-based; conditions: read-out: Activity
Method in brief: (§1)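 MTT assay. RAW264.7 cells at 4 × 10^3 cells/well, cultured 16 h, then exposed to compounds diluted in DMEM for 48 h. MTT (0.5 mg/mL) added for 4 h, formazan dissolved in DMSO, OD570 read. Viability = compound OD570/blank OD570 × 100%, with the medium-only blank set as 100%. Three independent experiments.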

[3] = biological target: T1, Peroxisome proliferator-activated receptor gamma (Mus musculus) (UniProt P37238); experiment: Inhibition of PPARgamma in mouse RAW264.7 cells assessed as inhibition of LPS-induced ERK1/2 phosphorylation at 10 uM after 4 hrs by Western blot analysis; type: cell-based
T1 sequence (whole entry): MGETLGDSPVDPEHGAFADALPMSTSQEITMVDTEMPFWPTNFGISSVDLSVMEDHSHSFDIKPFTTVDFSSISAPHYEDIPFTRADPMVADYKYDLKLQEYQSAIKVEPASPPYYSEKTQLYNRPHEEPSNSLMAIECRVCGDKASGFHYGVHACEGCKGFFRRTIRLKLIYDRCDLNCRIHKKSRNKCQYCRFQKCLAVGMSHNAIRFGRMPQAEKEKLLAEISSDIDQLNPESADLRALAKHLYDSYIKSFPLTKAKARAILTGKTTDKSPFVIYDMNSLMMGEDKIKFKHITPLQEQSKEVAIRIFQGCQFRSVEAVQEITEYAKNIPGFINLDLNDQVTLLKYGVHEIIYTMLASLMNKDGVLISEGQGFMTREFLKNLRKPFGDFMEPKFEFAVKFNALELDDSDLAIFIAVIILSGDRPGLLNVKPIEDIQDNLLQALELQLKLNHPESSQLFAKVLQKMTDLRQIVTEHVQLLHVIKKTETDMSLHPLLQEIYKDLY
Method in brief: (§2)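 RAW264.7 cells at 2 × 10^6 per well, cultured 18 h, then given fresh medium with compounds plus 500 ng/mL LPS for 4 h, with GW9662 at 5 where included. Lysates clarified at 14,000 × g, protein by BCA, equal loads on SDS-PAGE. Blots blocked in 5% milk/TBST, primary antibodies 1:1000 overnight, secondary 1:1000 90 min, ECL detection. Means ± SD (n = 3).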

RAW264.7 [4] = experiment: Antiinflammatory activity in mouse RAW264.7 cells assessed as inhibition of LPS-induced IL-6 release at 10 uM treated 2 hrs before LPS challenge measured after 12 hrs by ELISA (reference value: 13.9 +/- 2.6 pg/ml); type: functional
RAW264.7 [5] = experiment: Antiinflammatory activity in mouse RAW264.7 cells assessed as inhibition of LPS-induced IL-6 release at 10 uM treated 2 hrs before LPS challenge measured after 24 hrs by ELISA (reference value: 45.1 +/- 5.6 pg/ml); type: functional
[6] = biological target: T1, Peroxisome proliferator-activated receptor gamma (Mus musculus); experiment: Inhibition of PPARgamma in mouse RAW264.7 cells assessed as inhibition of LPS-induced NF-kappaB 65 phosphorylation at 10 uM after 4 hrs by Western blot analysis; type: cell-based; method in brief: as §2
[7] = biological target: T1, Peroxisome proliferator-activated receptor gamma (Mus musculus); experiment: Inhibition of PPARgamma in mouse RAW264.7 cells assessed as inhibition of LPS-induced NF-kappaB 65 phosphorylation at 10 uM after 4 hrs by Western blot analysis in presence of PPARgamma antagonist GW9662; type: cell-based; method in brief: as §2
[8] = biological target: T1, Peroxisome proliferator-activated receptor gamma (Mus musculus); experiment: Inhibition of PPARgamma in mouse RAW264.7 cells assessed as inhibition of LPS-induced p38 MAPK phosphorylation at 10 uM after 4 hrs by Western blot analysis in presence of PPARgamma antagonist GW9662; type: cell-based; method in brief: as §2
RAW264.7 [9] = experiment: Antiinflammatory activity in mouse RAW264.7 cells assessed as inhibition of LPS-induced TNF-alpha release at 10 uM treated 2 hrs before LPS challenge measured after 6 hrs by ELISA (reference value: 5.9 +/- 0.5 pg/ml); type: functional
[10] = biological target: T1, Peroxisome proliferator-activated receptor gamma (Mus musculus); experiment: Inhibition of PPARgamma in mouse RAW264.7 cells assessed as inhibition of LPS-induced JNK phosphorylation at 10 uM after 4 hrs by Western blot analysis; type: cell-based; method in brief: as §2
RAW264.7 [11] = experiment: Antiinflammatory activity in mouse RAW264.7 cells assessed as inhibition of LPS-induced IL-6 release at 10 uM treated 2 hrs before LPS challenge measured after 6 hrs by ELISA (reference value: 7.2 +/- 0.9 pg/ml); type: functional
[12] = biological target: T1, Peroxisome proliferator-activated receptor gamma (Mus musculus); experiment: Inhibition of PPARgamma in mouse RAW264.7 cells assessed as inhibition of LPS-induced IkappaBalpha phosphorylation at 10 uM after 4 hrs by Western blot analysis; type: cell-based; method in brief: as §2
RAW264.7 [13] = experiment: Antiinflammatory activity in mouse RAW264.7 cells assessed as inhibition of LPS-induced TNF-alpha release at 10 uM treated 2 hrs before LPS challenge measured by ELISA; type: functional, cell-based; conditions: TDE = time-dependent effect
[14] = biological target: T1, Peroxisome proliferator-activated receptor gamma (Mus musculus); experiment: Inhibition of PPARgamma in mouse RAW264.7 cells assessed as inhibition of LPS-induced JNK phosphorylation at 10 uM after 4 hrs by Western blot analysis in presence of PPARgamma antagonist GW9662; type: cell-based; method in brief: as §2
[15] = biological target: T1, Peroxisome proliferator-activated receptor gamma (Mus musculus); experiment: Inhibition of PPARgamma in mouse RAW264.7 cells assessed as inhibition of LPS-induced p38 MAPK phosphorylation at 10 uM after 4 hrs by Western blot analysis; type: cell-based; method in brief: as §2
RAW264.7 [16] = experiment: Antiinflammatory activity in mouse RAW264.7 cells assessed as inhibition of LPS-induced TNF-alpha release at 10 uM treated 2 hrs before LPS challenge measured after 24 hrs by ELISA (reference value: 38.3 +/- 3.3 pg/ml); type: functional
[17] = biological target: T1, Peroxisome proliferator-activated receptor gamma (Mus musculus); experiment: Inhibition of PPARgamma in mouse RAW264.7 cells assessed as inhibition of LPS-induced ERK1/2 phosphorylation at 10 uM after 4 hrs by Western blot analysis in presence of PPARgamma antagonist GW9662; type: cell-based; method in brief: as §2
RAW264.7 [18] = experiment: Antiinflammatory activity in mouse RAW264.7 cells assessed as inhibition of LPS-induced TNF-alpha release at 10 uM treated 2 hrs before LPS challenge measured after 12 hrs by ELISA (reference value: 11.8 +/- 1.2 pg/ml); type: functional
[19] = biological target: T1, Peroxisome proliferator-activated receptor gamma (Mus musculus); experiment: Inhibition of PPARgamma in mouse RAW264.7 cells assessed as inhibition of LPS-induced IkappaBalpha phosphorylation at 10 uM after 4 hrs by Western blot analysis in presence of PPARgamma antagonist GW9662; type: cell-based; method in brief: as §2
RAW264.7 [20] = experiment: Antiinflammatory activity in mouse RAW264.7 cells assessed as inhibition of LPS-induced IL-6 release at 10 uM treated 2 hrs before LPS challenge measured by ELISA; type: functional, cell-based; conditions: TDE = time-dependent effect
[21] = Cytotoxicity against mouse RAW264.7 cells assessed as cell viability at 10 uM after 48 hrs by MTT assay relative to control; type: cell-based; conditions: read-out: Activity; method in brief: as §1

## Cc1nc(C)c(COc2cccc(/C=C3\SC(=O)NC3=O)c2)nc1C
RAW264.7 [1]
  inhibition at 10 µM: 23.5%

## O=C(Nc1ccccc1)c1cc([N+](=O)[O-])ccc1Cl
[2]
  viability at 48 h, 5 µM: 101%

## CCc1ccc(CCOc2ccc(/C=C3\OC(=O)C(Cl)=C3Cl)cc2)nc1
RAW264.7 [1]
  inhibition at 10 µM: 40.8%

## COc1cc(/C=C2\SC(=O)NC2=O)ccc1OCc1nc(C)c(C)nc1C
RAW264.7 [1]
  inhibition at 10 µM: 24.9%

## COc1cc(/C=C2\OC(=O)C(Br)=C2Br)ccc1OCc1nc(C)c(C)nc1C
RAW264.7 [1]
  inhibition at 10 µM: 37.2%

## COc1cc(/C=C2\OC(=O)C(Br)=C2Br)ccc1OCc1ccccn1
RAW264.7 [1]
  inhibition at 10 µM: 33.9%

## COc1cc(/C=C2\OC(=O)C(Cl)=C2Cl)ccc1OCCc1ccccn1
RAW264.7 [1]
  inhibition at 10 µM: 38.9%

## O=C1O/C(=C\c2ccc(OCc3ccccn3)cc2)C(Cl)=C1Cl
RAW264.7 [1]
  inhibition at 10 µM: 16.3%

## CCc1ccc(CCOc2ccc(/C=C3\OC(=O)C(Br)=C3Br)cc2OC)nc1
[3]
  inhibition: Active
RAW264.7 [4]
  Activity: 2528.4 pg/mL
RAW264.7 [5]
  Activity: 6360 pg/mL
[6]
  inhibition: Active
[7]
  inhibition: inactive
[8]
  inhibition: inactive
RAW264.7 [9]
  Activity: 347.1 pg/mL
[10]
  inhibition: Active
RAW264.7 [1]
  inhibition at 10 µM: 75.8%
RAW264.7 [11]
  Activity: 1705.9 pg/mL
[12]
  inhibition: Active
RAW264.7 [13]
  inhibition: tde
[14]
  inhibition: inactive
[15]
  inhibition: Active
RAW264.7 [16]
  Activity: 1110.5 pg/mL
[17]
  inhibition: inactive
RAW264.7 [18]
  Activity: 575.6 pg/mL
[19]
  inhibition: inactive
RAW264.7 [20]
  inhibition: tde
[21]
  viability at 48 h, 10 µM: 98.1%

## CCOc1cc(/C=C2\OC(=O)C(Br)=C2Br)ccc1OCc1ccccn1
RAW264.7 [1]
  inhibition at 10 µM: 42.2%

## CN(CCOc1ccc(CC2SC(=O)NC2=O)cc1)c1ccccn1 (stereo unspecified) [ROSIGLITAZONE]
RAW264.7 [4]
  Activity: 3477.9 pg/mL
RAW264.7 [5]
  Activity: 8388.6 pg/mL
RAW264.7 [9]
  Activity: 416.9 pg/mL
RAW264.7 [1]
  inhibition at 10 µM: 16.7%
RAW264.7 [11]
  Activity: 2783.9 pg/mL
RAW264.7 [13]
  inhibition: tde
RAW264.7 [16]
  Activity: 1293.8 pg/mL
RAW264.7 [18]
  Activity: 631.3 pg/mL
RAW264.7 [20]
  inhibition: tde
[21]
  viability at 48 h, 10 µM: 99.7%

## COc1cc(/C=C2\OC(=O)C(Cl)=C2Cl)ccc1OCc1ccccn1
RAW264.7 [1]
  inhibition at 10 µM: 36.4%

## O=C1O/C(=C\c2ccc(OCc3ccccn3)cc2)C(Br)=C1Br
RAW264.7 [1]
  inhibition at 10 µM: 29.2%

## COc1cc(/C=C2\OC(=O)C(Br)=C2Br)ccc1OCCc1ccccn1
RAW264.7 [1]
  inhibition at 10 µM: 54.7%

## CCOc1cc(/C=C2\OC(=O)C(Br)=C2Br)ccc1OCCc1ccccn1
RAW264.7 [1]
  inhibition at 10 µM: 62.9%

## COc1ccc2c(c1)c(CC(=O)O)c(C)n2C(=O)c1ccc(Cl)cc1 [INDOMETHACIN]
RAW264.7 [4]
  Activity: 2989.6 pg/mL
RAW264.7 [5]
  Activity: 7645.9 pg/mL
RAW264.7 [9]
  Activity: 366.5 pg/mL
RAW264.7 [1]
  inhibition at 10 µM: 31.3%
RAW264.7 [11]
  Activity: 2313.5 pg/mL
RAW264.7 [13]
  inhibition: tde
RAW264.7 [16]
  Activity: 1242 pg/mL
RAW264.7 [18]
  Activity: 612.6 pg/mL
RAW264.7 [20]
  inhibition: tde
[21]
  viability at 48 h, 10 µM: 101%

## CCOc1cc(/C=C2\OC(=O)C(Cl)=C2Cl)ccc1OCCc1ccccn1
RAW264.7 [1]
  inhibition at 10 µM: 50.4%

## CCOc1cc(/C=C2\SC(=O)NC2=O)ccc1OCc1nc(C)c(C)nc1C
RAW264.7 [1]
  inhibition at 10 µM: 30.7%

## O=C1O/C(=C\c2ccc(OCCc3ccccn3)cc2)C(Br)=C1Br
RAW264.7 [1]
  inhibition at 10 µM: 38%

## CCc1ccc(CCOc2ccc(/C=C3\OC(=O)C(Br)=C3Br)cc2)nc1
RAW264.7 [1]
  inhibition at 10 µM: 43.6%

## CCOc1cc(/C=C2\OC(=O)C(Br)=C2Br)ccc1OCCc1ccc(CC)cn1
[3]
  inhibition: Active
RAW264.7 [4]
  Activity: 902.2 pg/mL
RAW264.7 [5]
  Activity: 2360.2 pg/mL
[6]
  inhibition: Active
[7]
  inhibition: inactive
[8]
  inhibition: inactive
RAW264.7 [9]
  Activity: 323.8 pg/mL
[10]
  inhibition: Active
RAW264.7 [1]
  inhibition at 10 µM: 80.1%
RAW264.7 [11]
  Activity: 598.1 pg/mL
[12]
  inhibition: Active
RAW264.7 [13]
  inhibition: tde
[14]
  inhibition: inactive
[15]
  inhibition: Active
RAW264.7 [16]
  Activity: 1044.2 pg/mL
[17]
  inhibition: inactive
RAW264.7 [18]
  Activity: 519.8 pg/mL
[19]
  inhibition: inactive
RAW264.7 [20]
  inhibition: tde
[21]
  viability at 48 h, 10 µM: 93.1%

## Cc1nc(C)c(COc2ccc(/C=C3\OC(=O)C(Br)=C3Br)cc2)nc1C
RAW264.7 [1]
  inhibition at 10 µM: 30.1%

## CCOc1cc(/C=C2\OC(=O)C(Cl)=C2Cl)ccc1OCc1ccccn1
RAW264.7 [1]
  inhibition at 10 µM: 36.8%

## Cc1nc(C)c(COc2ccc(/C=C3\SC(=O)NC3=O)cc2)nc1C
RAW264.7 [1]
  inhibition at 10 µM: 19.3%

## O=C1O/C(=C\c2ccc(OCCc3ccccn3)cc2)C(Cl)=C1Cl
RAW264.7 [1]
  inhibition at 10 µM: 20.2%
